In ChEMBL document CHEMBL5331142, “Novel 1,4-Dihydropyridines as Specific Binders and Activators of SIRT3 Impair Cell Viability and Clonogenicity and Downregulate Hypoxia-Induced Targets in Cancer Cells” (J Med Chem, 2023):
The source made the active and inactive calls. The calls are words filed in the database; no cut-off is given here.

Tests used:
[1] = biological target: T1, NAD-dependent protein deacetylase sirtuin-3, mitochondrial (Homo sapiens) (UniProt Q9NTG7); test: Activation of N-terminal his-tagged human SIRT3 (114 to 380 residues) deacylation activity expressed in Escherichia coli at 10 uM using ACS2-acK642 as substrate in presence of NAD+ by NADH oxidation-coupled enzymatic assay; conditions: filed as activator
T1 sequence (whole entry): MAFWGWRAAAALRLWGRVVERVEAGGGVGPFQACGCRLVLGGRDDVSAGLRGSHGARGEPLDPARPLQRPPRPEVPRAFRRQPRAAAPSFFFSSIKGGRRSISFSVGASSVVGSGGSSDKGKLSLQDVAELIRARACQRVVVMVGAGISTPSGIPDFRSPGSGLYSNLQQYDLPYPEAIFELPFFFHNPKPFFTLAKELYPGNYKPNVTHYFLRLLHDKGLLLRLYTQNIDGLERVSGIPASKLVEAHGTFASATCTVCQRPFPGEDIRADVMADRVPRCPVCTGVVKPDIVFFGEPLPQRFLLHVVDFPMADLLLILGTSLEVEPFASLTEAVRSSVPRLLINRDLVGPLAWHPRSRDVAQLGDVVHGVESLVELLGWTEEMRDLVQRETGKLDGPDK
Summary of the method: (§1)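 Coupled PncA/GDH deacylation assay following NADPH oxidation to NADP+. 1.5 μM sirtuin, 50 μM substrate peptide, 100 μM NAD+, compound at 10 μM, 5% final DMSO. Isoform-specific physiological substrates: p53-acK381 (SIRT1), […] (SIRT2), ACS2-acK642 (SIRT3), CPS1-succK537 (SIRT5). Sirtuins expressed in E. coli, Ni-NTA purified, tag cleaved, then size-exclusion chromatography.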

[2] = biological target: T2, NAD-dependent protein deacetylase sirtuin-1 (Homo sapiens) (UniProt Q96EB6); test: Activation of N-terminal his-tagged human SIRT1 expressed in Escherichia coli at 10 uM using p53-acK381 as substrate in presence of NAD+ by NADH oxidation-coupled enzymatic assay; summary of the method: as §1
T2 sequence (whole entry): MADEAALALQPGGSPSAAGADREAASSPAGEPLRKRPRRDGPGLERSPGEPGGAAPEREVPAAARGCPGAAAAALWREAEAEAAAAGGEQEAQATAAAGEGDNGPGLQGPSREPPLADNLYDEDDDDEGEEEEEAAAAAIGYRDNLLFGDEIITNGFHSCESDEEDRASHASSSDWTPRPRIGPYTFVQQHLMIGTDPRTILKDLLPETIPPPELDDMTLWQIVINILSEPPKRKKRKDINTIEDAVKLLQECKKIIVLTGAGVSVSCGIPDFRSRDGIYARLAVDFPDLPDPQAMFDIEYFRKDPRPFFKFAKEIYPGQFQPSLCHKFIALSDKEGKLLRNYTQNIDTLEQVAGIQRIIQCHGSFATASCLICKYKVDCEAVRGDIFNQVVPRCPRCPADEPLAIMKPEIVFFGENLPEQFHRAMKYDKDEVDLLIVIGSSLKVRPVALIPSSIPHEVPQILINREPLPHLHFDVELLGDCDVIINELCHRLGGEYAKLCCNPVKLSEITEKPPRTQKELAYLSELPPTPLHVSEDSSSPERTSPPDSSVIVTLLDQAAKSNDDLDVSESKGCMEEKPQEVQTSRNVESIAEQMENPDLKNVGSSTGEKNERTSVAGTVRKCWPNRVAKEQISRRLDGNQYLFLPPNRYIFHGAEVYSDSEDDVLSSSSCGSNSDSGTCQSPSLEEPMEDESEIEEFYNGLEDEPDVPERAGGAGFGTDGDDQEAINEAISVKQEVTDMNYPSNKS

CAL-62 = test: Anticancer activity against human CAL-62 cells assessed as reduction in cell viability at 50 uM incubated for 24 to 48 hrs under normoxia condition by trypan blue exclusion assay; type: functional, cell-based; conditions: time 24-48 hrs, TDE = time-dependent effect
Summary of the method: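 CAL-62 cells in RPMI 1640 with 10% FBS, treated with 50 μM compound (DMSO) for 24 and 48 h. Hypoxia induced with 200 μM CoCl2, kept in the medium during treatment. Viable cells counted by 0.4% trypan blue staining on a hemocytometer.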

MDA-MB-231 [3] = test: Downregulation of SNAIL gene expression in human MDA-MB-231 cells at 50 uM incubated for 48 hrs by qRT-PCR analysis; type: functional, cell-based
Summary of the method: (§2)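 MDA-MB-231 cells treated with 50 μM compound for 48 h under normoxia, DMSO vehicle control. qRT-PCR quantified by the 2(−ΔCt) method as fold of control, mean ± SEM. Three independent experiments.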

MDA-MB-231 [4] = test: Downregulation of MMP2 gene expression in human MDA-MB-231 cells at 50 uM incubated for 48 hrs by qRT-PCR analysis; type: functional, cell-based; summary of the method: as §2
MDA-MB-231 [5] = test: Downregulation of SNAIL gene expression in human MDA-MB-231 cells at 50 uM incubated for 48 hrs under hypoxia condition by qRT-PCR analysis; type: functional, cell-based
Summary of the method: (§3)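 MDA-MB-231 cells pretreated with 200 μM CoCl2 to induce hypoxia, then exposed to 50 μM compound for 48 h with CoCl2 maintained. qRT-PCR by the 2(−ΔCt) method vs DMSO control, mean ± SEM. Four independent experiments.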

MDA-MB-231 [6] = test: Downregulation of COLLAGEN gene expression in human MDA-MB-231 cells at 50 uM incubated for 48 hrs under hypoxia condition by qRT-PCR analysis; type: functional, cell-based; summary of the method: as §3
MDA-MB-231 [7] = test: Downregulation of SLUG gene expression in human MDA-MB-231 cells at 50 uM incubated for 48 hrs under hypoxia condition by qRT-PCR analysis; type: functional, cell-based; summary of the method: as §3
[8] = biological target: T3, NAD-dependent protein deacetylase sirtuin-2 (Homo sapiens) (UniProt Q8IXJ6); test: Activation of N-terminal his-tagged human SIRT2 (43 to 356 residues) expressed in Escherichia coli at 10 uM using p53-acK381 as substrate in presence of NAD+ by NADH oxidation-coupled enzymatic assay
T3 sequence (whole entry): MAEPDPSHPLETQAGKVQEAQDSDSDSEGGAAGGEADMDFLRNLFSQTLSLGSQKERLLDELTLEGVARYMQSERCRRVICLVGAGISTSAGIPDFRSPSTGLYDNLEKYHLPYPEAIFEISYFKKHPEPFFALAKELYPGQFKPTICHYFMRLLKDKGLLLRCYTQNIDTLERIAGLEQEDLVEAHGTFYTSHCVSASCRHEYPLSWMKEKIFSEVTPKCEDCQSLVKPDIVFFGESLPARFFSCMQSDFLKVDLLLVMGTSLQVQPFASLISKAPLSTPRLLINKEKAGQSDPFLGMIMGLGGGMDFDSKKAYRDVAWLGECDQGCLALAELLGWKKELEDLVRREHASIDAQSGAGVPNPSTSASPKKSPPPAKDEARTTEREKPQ

[9] = biological target: NAD-dependent protein deacylase sirtuin-5, mitochondrial (Homo sapiens) (UniProt Q9NXA8); test: Activation of N-terminal his-tagged human SIRT5 (34 to 302 residues) expressed in Escherichia coli at 10 uM using p53-acK381 as substrate in presence of NAD+ by NADH oxidation-coupled enzymatic assay
Chain of NAD-dependent protein deacylase sirtuin-5, mitochondrial (Homo sapiens) (Q9NXA8 37-310 limits assumed): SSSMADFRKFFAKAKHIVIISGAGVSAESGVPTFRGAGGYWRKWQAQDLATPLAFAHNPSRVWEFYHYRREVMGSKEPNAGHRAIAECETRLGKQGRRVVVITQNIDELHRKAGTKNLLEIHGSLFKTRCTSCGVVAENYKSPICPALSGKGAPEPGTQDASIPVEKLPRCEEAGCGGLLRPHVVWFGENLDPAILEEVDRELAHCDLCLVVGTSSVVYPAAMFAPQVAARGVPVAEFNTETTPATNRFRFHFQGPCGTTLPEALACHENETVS

Row | Activity [1] | Activity [2] | Activity [8] | Activity [9] | SMILES | Activity (CAL-62) | Activity (MDA-MB-231 [3]) | Activity (MDA-MB-231 [4]) | Activity (MDA-MB-231 [5]) | Activity (MDA-MB-231 [6]) | Activity (MDA-MB-231 [7])
1 | 158% | inactive | inactive | inactive | CCOC(=O)C1=CN(C(=O)c2ccc(OC)c(OC)c2)C=C(C(=O)OCC)C1c1ccccc1 | Tde | Active | Active | Active | Active | Active
2 | 149% | inactive | inactive | inactive | CCOC(=O)C1=CN(C(=O)c2cc(OC)cc(OC)c2)C=C(C(=O)OCC)C1c1ccccc1 | Tde | Active | Active | Active | Active | Active
